Data set [1] is described as follows: Selectivity index, ratio of CC50 for MDCK cells to EC50 for Influenza A virus (A/PR8/34(H1N1)). The class given is toxicity, cell-based. As to conditions: dog, read-out: Ratio CC50/EC50.
The test system of a further data set is Influenza A virus. The data set can be described thus: Antiviral activity against Influenza A virus (A/PR8/34(H1N1)) infected in MDCK cells assessed as inhibition of plaque formation. The class given is functional, organism-based. Particulars: A/Puerto Rico/8/1934(H1N1). An outline of the steps:
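Compound premixed with virus in Opti-MEM I with 0.2% DMSO for 30 min at room temperature. The mixture was applied to confluent MDCK monolayers (MOI 2.5×10^-4) for 1 h at room temperature, then washed. Cells were overlaid with agar medium containing trypsin and 0.2% BSA for about 2 days at 37 °C, then fixed with glutaraldehyde and stained with methylene blue. EC50 is the concentration cutting plaque number 50% versus untreated.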

The subject of data set [2] is Radical scavenging activity. The data set can be described thus: Antioxidant activity assessed as DPPH radical scavenging activity for 10 mins. The class given is functional. An outline of the steps:
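Test compound in DMSO/MeOH 1:9 (0–20.0 mM, solution added) mixed 1:1 by volume with 0.1 mM DPPH in the same solvent; absorbance change followed at 540 nm over 10 min. IC50 is the concentration giving 50% absorbance reduction; three measurements in three independent experiments, mean with standard deviation.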

Data set [3] can be described thus: Cytotoxicity against MDCK cells after 2 hrs by MTT assay. Particulars: dog. It counts as cell-based, Canis lupus familiaris. The gist of the method: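 MDCK cells seeded at 1.5×10^4 per well in DMEM/10% FCS for 4–5 h, washed, exposed to compound in Opti-MEM I with 0.2% DMSO for 2 h. Then washed and kept in DMEM with 0.2% BSA for 24 h at 37 °C, 5% CO2. Viability by MTT reduction; CC50 relative to untreated wells.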

Another data set deals with Liver microsomes. The data set can be described thus: Antioxidant activity in Wistar rat liver microsomes assessed as inhibition of lipid peroxidation after 1 hr by thiobarbiturate color reaction. It counts as functional, Microsome. An outline of the steps: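 Wistar rat liver microsomes in 50 mM Tris-HCl, 100 mM KCl, 0.1 mM EDTA, pH 7.4 (0.625 mg protein/mL). Compound (0–100 μM in DMSO, as added) incubated with tert-butylhydroperoxide (10 mM stock) at 37 °C for 1 h. TBA/TCA added, heated 90 °C 15 min, centrifuged, read at 535 nm. IC50 is 50% inhibition of colour; triplicates in three experiments.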

The structures appear in SMILES notation.

Consider `CCCCCCCC(=O)Oc1cc(O)c2c(c1)O[C@H](c1ccc3c(c1)OC(c1ccc(O)c(OC)c1)C(CO)O3)[C@@H](O)C2=O` (stereo partly drawn), for which, in data set [1], the selectivity ratio was 40. The EC50 with Influenza A virus stood at 6 µM. Besides, the IC50 in data set [2] came out at 4000 µM; in the data set on Liver microsomes, 117 µM. In data set [3], this molecule showed a CC50 at 2 h of 240 µM.

With `CCCCCCCCCCCC(=O)Oc1cc(O)c2c(c1)O[C@H](c1ccc3c(c1)OC(c1ccc(O)c(OC)c1)C(CO)O3)[C@@H](O)C2=O` (stereo partly drawn), in data set [1], the selectivity ratio was above 93.3. Besides, the EC50 with Influenza A virus was determined as 6 µM. The IC50 worked out at 3000 µM in data set [2] and 44.7 µM in the data set on Liver microsomes. This molecule came in with a CC50 at 2 h in data set [3] above 560 µM.

On to `CCCCCCCCCCCCCCCC(=O)Oc1cc(O)c2c(c1)O[C@H](c1ccc3c(c1)OC(c1ccc(O)c(OC)c1)C(CO)O3)[C@@H](O)C2=O` (stereo partly drawn), for which the IC50 came to 3600 µM in data set [2] and 28.9 µM in the data set with Liver microsomes.

Regarding `CCCCCCCC(=O)OCC1Oc2ccc([C@H]3Oc4cc(O)cc(O)c4C(=O)[C@@H]3O)cc2OC1c1ccc(O)c(OC)c1` (stereo partly drawn), the IC50 came out at 3200 µM in data set [2] and 61.1 µM with Liver microsomes. The same molecule yielded a CC50 at 2 h in data set [3] of 30 µM.

Consider `CCCCCCCCCCCC(=O)OCC1Oc2ccc([C@H]3Oc4cc(O)cc(O)c4C(=O)[C@@H]3O)cc2OC1c1ccc(O)c(OC)c1` (stereo partly drawn), for which the selectivity ratio in data set [1] was 40. Further, the EC50 with Influenza A virus came to 3 µM. Besides, the figures for the IC50 (in data set [2]; with Liver microsomes) were 2800 µM and 50.5 µM, respectively. In data set [3], this molecule gave a half-maximal cytotoxic concentration (CC50) at 2 h of 120 µM.

Consider `CCCCCCCCCCCCCCCC(=O)OCC1Oc2ccc([C@H]3Oc4cc(O)cc(O)c4C(=O)[C@@H]3O)cc2OC1c1ccc(O)c(OC)c1` (stereo partly drawn), for which, in data set [1], the selectivity ratio is above 160. Moreover, the EC50 with Influenza A virus was 3 µM. The IC50 in data set [2] is 3200 µM; in the data set with Liver microsomes, 51.9 µM. Moreover, in data set [3], the CC50 at 2 h is above 480 µM.

Regarding `CCCC(=O)Oc1cc(O)c2c(c1)O[C@H](c1ccc3c(c1)OC(c1ccc(O)c(OC)c1)C(CO)O3)[C@@H](O)C2=O` (stereo partly drawn), the selectivity ratio in data set [1] was 21.4. The EC50 in the data set on Influenza A virus was found to be 14 µM. For the same molecule, the figures for the IC50 (in data set [2]; in the data set on Liver microsomes) were 2300 µM and 101 µM, respectively. In data set [3], this molecule gave a CC50 at 2 h of 300 µM.

For `CCCC(=O)OCC1Oc2ccc([C@H]3Oc4cc(O)cc(O)c4C(=O)[C@@H]3O)cc2OC1c1ccc(O)c(OC)c1` (stereo partly drawn), the selectivity ratio in data set [1] came to 12.5. The EC50 with Influenza A virus stood at 24 µM. Also, the IC50 in data set [2] was found to be 3400 µM; with Liver microsomes, 91.7 µM. This molecule had a CC50 at 2 h in data set [3] of 300 µM.

Take `COc1cc(C2Oc3cc([C@H]4Oc5cc(O)cc(O)c5C(=O)[C@@H]4O)ccc3OC2CO)ccc1O` (stereo partly drawn) [SILIBININ]: the IC50 in data set [2] was 2100 µM; in the data set with Liver microsomes, 58.1 µM. For the same molecule, the CC50 at 2 h in data set [3] was above 800 µM.

As a reminder, the EC50 is the concentration giving half of the maximal effect. The IC50 is the concentration at which inhibition is half-maximal. A word on the CC50: it is the concentration giving 50% cytotoxicity. A low value points to greater toxicity to the cells.
